Experimental data: ChEMBL document CHEMBL3272168, “Benzodipyran derivatives with antiallergic activity” (1976)

Tested on: Rattus norvegicus
Test: Antiallergic activity in iv dosed sensitized Sprague-Dawley rat assessed as inhibition of passive cutaneous anaphylaxis
Type: functional
Conditions: read-out: ID50 (the source's name)
Outline: (§1)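 Female Sprague-Dawley rats (80–100 g, groups of five) got 0.1 ml intradermal flank injections of rat anti-N. braziliensis reaginic serum, diluted 1 in 8 to 1 in 32. After 24 h they were challenged iv with worm antigen (25 mg/kg protein) plus Evans blue (25 mg/kg). Compound in saline was given iv with the challenge. Rats were killed at 30 min and dye spots graded 0–4. % inhibition = 100 − 100 × treated/control mean score. ID50 was interpolated from a log-dose plot.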

Row | Structure (SMILES) | ED50 [mg/kg]
1 | COc1cc2oc(C(=O)[O-])cc(=O)c2c2oc(C(=O)[O-])cc(=O)c12.[Na+].[Na+] | 0.73
2 | O=C([O-])c1cc(=O)c2c(cc(O)c3c(=O)cc(C(=O)[O-])oc32)o1.[Na+].[Na+] | 5
3 | CCc1cc2c(=O)cc(C(=O)[O-])oc2c2c(=O)cc(C(=O)[O-])oc12.[Na+].[Na+] | 10
4 | CCOc1cc2oc(C(=O)[O-])cc(=O)c2c2oc(C(=O)[O-])cc(=O)c12.[Na+].[Na+] | 0.38
5 | O=C([O-])c1cc(=O)c2c(ccc3c(=O)cc(C(=O)[O-])oc32)o1.[Na+].[Na+] | 7.6
6 | O=C([O-])c1cc(=O)c2c(o1)c(Cl)cc1c(=O)cc(C(=O)[O-])oc12.[Na+].[Na+] | > 10
7 | C=CCOc1cc2oc(C(=O)[O-])cc(=O)c2c2oc(C(=O)[O-])cc(=O)c12.[Na+].[Na+] | 0.62
8 | C=CCc1c(OC)c2c(=O)cc(C(=O)[O-])oc2c2c(=O)cc(C(=O)[O-])oc12.[Na+].[Na+] | 0.22
9 | CCCc1c(OC)c2c(=O)cc(C(=O)[O-])oc2c2c(=O)cc(C(=O)[O-])oc12.[Na+].[Na+] | 0.18
10 | CCc1c2oc(C(=O)[O-])cc(=O)c2c(C)c2c(=O)cc(C(=O)[O-])oc12.[Na+].[Na+] | 0.03
11 | Cc1c2oc(C(=O)[O-])cc(=O)c2cc2c(=O)cc(C(=O)[O-])oc12.[Na+].[Na+] | 0.25
12 | CCc1c2oc(C(=O)[O-])cc(=O)c2cc2c(=O)cc(C(=O)[O-])oc12.[Na+].[Na+] | 0.1
13 | CCCc1c2oc(C(=O)[O-])cc(=O)c2cc2c(=O)cc(C(=O)[O-])oc12.[Na+].[Na+] | 0.05
14 | CCCCc1c2oc(C(=O)[O-])cc(=O)c2cc2c(=O)cc(C(=O)[O-])oc12.[Na+].[Na+] | 0.05
15 | O=C([O-])c1cc(=O)c2cc3c(=O)cc(C(=O)[O-])oc3c([N+](=O)[O-])c2o1.[Na+].[Na+] | 1.6
16 | O=C([O-])c1cc(=O)c2cc3c(=O)cc(C(=O)[O-])oc3cc2o1.[Na+].[Na+] | 0.18
17 | CCOCc1c2oc(C(=O)[O-])cc(=O)c2cc2c(=O)cc(C(=O)[O-])oc12.[Na+].[Na+] | 0.33
18 | COc1c2c(=O)cc(C(=O)[O-])oc2cc2oc(C(=O)[O-])cc(=O)c12.[Na+].[Na+] | 0.32
19 | CCCc1c2oc(C(=O)[O-])cc(=O)c2c(OC)c2c(=O)cc(C(=O)[O-])oc12.[Na+].[Na+] | 0.1
20 | O=C([O-])c1cc(=O)c2cc3oc(C(=O)[O-])cc(=O)c3cc2o1.[Na+].[Na+] | 0.68
21 | O=C([O-])c1cc(=O)c2c(o1)c1c(c3c(=O)cc(C(=O)[O-])oc32)OCC1.[Na+].[Na+] | 0.35
22 | Cc1cc(=O)oc2c1c1oc(C(=O)[O-])cc(=O)c1c1oc(C(=O)[O-])cc(=O)c21.[Na+].[Na+] | 4.24
23 | O=C([O-])c1cc(=O)c2c(OCC(O)COc3cccc4oc(C(=O)[O-])cc(=O)c34)cccc2o1.[Na+].[Na+] [CROMOLYN SODIUM] | 1.2

Tested on: Rattus norvegicus
Test: Antiallergic activity in sensitized Sprague-Dawley rat assessed as inhibition of passive cutaneous anaphylaxis at 1 mg/kg, iv
Type: functional
Conditions: not given
Outline: as §1

Row | Structure (SMILES) | inhibition in vivo at 1 mg/kg [%]
24 | CCCc1c2oc(C(=O)[O-])cc(=O)c2c(OC)c2c(=O)cc(C(=O)[O-])oc12.[Na+].[Na+] | 100
